According to ChEMBL document CHEMBL2401640, “In search of flavivirus inhibitors: evaluation of different tritylated nucleoside analogues” (Eur J Med Chem, 2013):

Experiments:
[1] = Selectivity index, ratio of CC50 for african green monkey Vero cells to EC50 for YFV 17D
In short: (§1)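 Vero-B cells (ATCC CCL-81), grown in MEM with 10% FCS, seeded at 2 x 10⁴ cells/well in 2% FCS medium and left to adhere overnight. Infected with 100 CCID₅₀ of YFV-17D vaccine strain (one passage in Vero-B), then serial compound dilutions added. After one week, fixed with ethanol and stained with methylene blue. EC₅₀ for CPE inhibition and CC₅₀ from uninfected parallel cultures, both read visually.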

[2] = Cytotoxicity against african green monkey Vero cells after 1 week; type: cell-based; details: chlorocebus sabaeus
In short: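 Vero-B cells in MEM with 2% FCS, seeded at 7 x 10³ (DENV assay) or 2 x 10⁴ (YFV assay) cells/well and left to adhere overnight. Serial compound dilutions were added without virus and incubated one week. Cells were ethanol-fixed and stained with 1% methylene blue. CC50, the concentration inhibiting cell growth by 50%, was determined visually.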

[3] = tested on: Yellow fever virus; experiment: Antiviral activity against YFV 17D infected in african green monkey Vero cells assessed as inhibition of virus-induced cytopathic effect after 1 week; type: functional, cell-based; details: 168 h; in short: as §1
[4] = Cytotoxicity against mosquito C6/36 cells after 1 week; type: cell-based; details: aedes albopictus
[5] = Selectivity index, ratio of CC50 for mosquito C6/36 cells to EC50 for DENV serotype 2 NGC
[6] = tested on: dengue virus type 2; experiment: Antiviral activity against DENV serotype 2 NGC infected in mosquito C6/36 cells assessed as inhibition of virus-induced cytopathic effect after 1 week; type: functional, organism-based; details: C6/36, 168 h

Structure (SMILES)	Ratio CC50/EC50 [1]	CC50 at 168 h [2]	EC50 [3]	CC50 at 168 h [4]	Ratio CC50/EC50 [5]	EC50 [6]
O=c1ccn([C@@H]2O[C@H](COC(c3ccccc3)(c3ccccc3)c3ccccc3)[C@@H](O)[C@H]2O)c(=O)[nH]1	4.5	18 µM	4000 nM	10 µM	1.67	6 µM
O=c1ccn([C@@H]2O[C@H](COC(c3ccccc3)(c3ccccc3)c3ccccc3)[C@@H](OC(c3ccccc3)(c3ccccc3)c3ccccc3)[C@H]2O)c(=O)[nH]1	>85	> 85 µM	1000 nM	> 10 µM	>5	1.75 µM
O=c1ccn([C@@H]2O[C@H](COC(c3ccccc3)(c3ccccc3)c3ccccc3)[C@@H](O)[C@H]2OC(c2ccccc2)(c2ccccc2)c2ccccc2)c(=O)[nH]1	>80	> 100 µM	1200 nM	> 100 µM	>3	30 µM
O=c1ccn([C@@H]2O[C@H](CO)[C@@H](O)[C@H]2OC(c2ccccc2)(c2ccccc2)c2ccccc2)c(=O)[nH]1	1.4	35 µM	25000 nM	40 µM		
O=c1ccn([C@@H]2O[C@H](CO)[C@@H](OC(c3ccccc3)(c3ccccc3)c3ccccc3)[C@H]2O)c(=O)[nH]1	1.8	18 µM	10000 nM	18 µM		
O=c1ccn([C@H]2C[C@H](OC(c3ccccc3)(c3ccccc3)c3ccccc3)[C@@H](COC(c3ccccc3)(c3ccccc3)c3ccccc3)O2)c(=O)[nH]1	>70	> 65 µM	900 nM	> 65 µM	>17	3.7 µM
O=c1ccn([C@H]2C[C@H](OC(c3ccccc3)(c3ccccc3)c3ccccc3)[C@@H](CO)O2)c(=O)[nH]1	2.7	4 µM	1500 nM	5 µM		
Cc1cn([C@H]2C[C@H](OC(c3ccccc3)(c3ccccc3)c3ccccc3)[C@@H](COC(c3ccccc3)(c3ccccc3)c3ccccc3)O2)c(=O)[nH]c1=O	7	70 µM	10000 nM	35 µM		
Cc1cn([C@H]2C[C@H](O)[C@@H](COC(c3ccccc3)(c3ccccc3)c3ccccc3)O2)c(=O)[nH]c1=O		8 µM		4 µM		
Cc1cn([C@H]2C[C@H](OC(c3ccccc3)(c3ccccc3)c3ccccc3)[C@@H](CO)O2)c(=O)[nH]c1=O	1.8	18 µM	10000 nM	10 µM		
O=c1[nH]c(=O)n([C@@H]2O[C@H](COC(c3ccccc3)(c3ccccc3)c3ccccc3)[C@@H](O)[C@H]2O)cc1Cl	2.5	5 µM	2000 nM	5 µM		
O=c1[nH]c(=O)n([C@@H]2O[C@H](COC(c3ccccc3)(c3ccccc3)c3ccccc3)[C@@H](OC(c3ccccc3)(c3ccccc3)c3ccccc3)[C@H]2O)cc1Cl	2.9	2 µM	700 nM	1 µM		
O=c1[nH]c(=O)n([C@@H]2O[C@H](COC(c3ccccc3)(c3ccccc3)c3ccccc3)[C@@H](O)[C@H]2OC(c2ccccc2)(c2ccccc2)c2ccccc2)cc1Cl	>90	> 70 µM	750 nM	30 µM	1.75	17 µM
O=c1[nH]c(=O)n([C@@H]2O[C@H](CO)[C@@H](O)[C@H]2OC(c2ccccc2)(c2ccccc2)c2ccccc2)cc1Cl	2	30 µM	15000 nM	30 µM		
O=c1[nH]cnc2c1ncn2[C@@H]1O[C@H](COC(c2ccccc2)(c2ccccc2)c2ccccc2)[C@@H](OC(c2ccccc2)(c2ccccc2)c2ccccc2)[C@H]1O	>40	10 µM	< 400 nM	10 µM	6.6	1.5 µM
O=c1[nH]cnc2c1ncn2[C@@H]1O[C@H](COC(c2ccccc2)(c2ccccc2)c2ccccc2)[C@@H](O)[C@H]1OC(c1ccccc1)(c1ccccc1)c1ccccc1		10 µM		6 µM		
Oc1ncnc2c1ncn2[C@@H]1O[C@H](COC(c2ccccc2)(c2ccccc2)c2ccccc2)[C@@H](O)[C@H]1O		30 µM		30 µM		
O=c1ccn([C@H]2C[C@H](O)[C@@H](COC(c3ccccc3)(c3ccccc3)c3ccccc3)O2)c(=O)[nH]1	1.7	5 µM	3000 nM	8 µM		
